IC50, Activity and Ki data for nine compounds are collected here from ChEMBL document CHEMBL2034818, “Synthesis and evaluation of boronic acids as inhibitors of Penicillin Binding Proteins of classes A, B and C” (Bioorg Med Chem, 2012).

Where a chain is given by its changes, count along the chain named.

Test [1] deals with T1, D-alanyl-D-alanine carboxypeptidase (Actinomadura sp. R39, UniProt P39045). In words: Inhibition of Actinomadura sp. R39 PBP using S2d as substrate incubated for 60 mins prior to substrate addition by DTNB-based spectrophotometry. An outline of the steps: (§1)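 PBP purified per earlier method. Pre-incubation: enzyme with inhibitor (DMF stock, 1% DMF final) at 25 °C for 60 min. Buffer for R39 (3.5 nM): 10 mM sodium phosphate pH 7.2, 100 mM NaCl, 100 mM D-alanine, 0.01 mg/mL BSA. Buffer for PBP2xR6: 10 mM sodium phosphate pH 7.0, 0.01 mg/mL BSA. S2d (1 mM) and DTNB (1 mM) then added. Initial hydrolysis rate read at 412 nm. Triplicates. IC50 by non-linear regression of residual activity over a concentration range, with 0.01% Triton X-100.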

Test [2] concerns the target D-alanyl-D-alanine carboxypeptidase (Actinomadura sp. R39) (UniProt P39045). The test can be described thus: Inhibition of Actinomadura sp. R39 PBP using S2d as substrate assessed as residual activity at 1 mM incubated for 60 mins prior to substrate addition by DTNB-based spectrophotometry in presence of triton X 100. The procedure, abridged: (§2)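 R39 (Actinomadura, prepared per Granier), 3.5 nM, pre-incubated with inhibitor 60 min at 25 °C in 10 mM sodium phosphate pH 7.2, 100 mM NaCl, 100 mM D-alanine, 0.01 mg/mL BSA; inhibitors from DMF stock, 1% DMF final. Residual activity from initial rate of S2d (1 mM) hydrolysis with DTNB (1 mM), read at 412 nm, corrected for spontaneous hydrolysis; triplicates, uninhibited control six replicates per plate.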

The target of test [3] is T2, Penicillin-binding protein 2X (Streptococcus pneumoniae R6, UniProt P59676).
T2 sequence (P59676 whole entry): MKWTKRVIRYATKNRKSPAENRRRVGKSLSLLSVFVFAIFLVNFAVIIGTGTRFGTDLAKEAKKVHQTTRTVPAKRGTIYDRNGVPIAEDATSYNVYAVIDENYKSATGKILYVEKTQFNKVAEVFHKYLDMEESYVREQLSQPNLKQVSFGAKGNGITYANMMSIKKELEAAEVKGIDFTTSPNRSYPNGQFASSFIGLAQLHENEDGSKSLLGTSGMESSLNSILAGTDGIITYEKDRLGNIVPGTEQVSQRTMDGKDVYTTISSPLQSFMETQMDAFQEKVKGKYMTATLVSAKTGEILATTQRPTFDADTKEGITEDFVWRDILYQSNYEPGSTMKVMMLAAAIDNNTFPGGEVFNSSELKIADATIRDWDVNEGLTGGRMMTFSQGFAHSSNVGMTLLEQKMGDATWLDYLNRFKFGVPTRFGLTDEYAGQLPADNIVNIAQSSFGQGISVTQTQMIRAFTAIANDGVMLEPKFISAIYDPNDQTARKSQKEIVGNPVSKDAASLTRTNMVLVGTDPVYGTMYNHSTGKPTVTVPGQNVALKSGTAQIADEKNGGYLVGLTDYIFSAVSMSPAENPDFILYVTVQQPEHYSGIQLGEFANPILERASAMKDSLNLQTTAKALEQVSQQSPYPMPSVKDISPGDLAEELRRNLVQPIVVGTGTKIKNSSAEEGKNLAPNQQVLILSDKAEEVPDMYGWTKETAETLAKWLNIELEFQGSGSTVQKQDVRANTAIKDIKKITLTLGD
The test can be described thus: Inhibition of penicillin-sensitive Streptococcus pneumoniae R6 PBP2x using S2d as substrate incubated for 60 mins prior to substrate addition by DTNB-based spectrophotometry. The procedure, abridged:
as §1

A further test deals with Enterococcus faecium. In words: Inhibition of penicillin-resistant Enterococcus faecium PBP5fm assessed as residual activity at 1 mM incubated for 4 hrs prior to prior to fluoresceyl-ampicillin labelling measured after 20 mins by SDS-PAGE analysis.
Test [4] concerns the target T3, Penicillin-binding protein 2x (Streptococcus pneumoniae serotype 4 (strain ATCC BAA-334 / TIGR4)) (UniProt P14677).
T3 sequence (whole entry): T2 sequence (P59676 whole entry) with M385T
The test can be described thus: Inhibition of penicillin-resistant Streptococcus pneumoniae 5204 PBP2x using S2d as substrate assessed as residual activity at 1 mM incubated for 4 hrs prior to substrate addition by DNTB-based spectrophotometry in the presence of triton X 100.

The target of test [5] is T1, D-alanyl-D-alanine carboxypeptidase. In words: Binding affinity to Actinomadura sp. R39 PBP.
Test [6] deals with T4, Penicillin-binding protein 2X (Streptococcus pneumoniae R6) (UniProt P59676).
T4 sequence (whole entry): T2 sequence (P59676 whole entry)
The test can be described thus: Inhibition of penicillin-sensitive Streptococcus pneumoniae R6 PBP2x using S2d as substrate assessed as residual activity at 1 mM incubated for 60 mins prior to substrate addition by DTNB-based spectrophotometry in presence of triton X 100. The procedure, abridged:
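PBP2xR6 (0.09 µM) pre-incubated with inhibitor for 60 min at 25 °C in 10 mM sodium phosphate pH 7.0, 0.01 mg/mL BSA, with 0.01% Triton X-100. 1% DMF final. S2d (1 mM) and DTNB (1 mM) then added. Initial hydrolysis rate read at 412 nm. Triplicates. Uninhibited activity from six replicates per plate.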

A further test relates to Staphylococcus aureus. In words: Inhibition of penicillin-resistant Staphylococcus aureus PBP2a assessed as residual activity at 1 mM incubated for 4 hrs prior to prior to fluoresceyl-ampicillin labelling measured after 20 mins by SDS-PAGE analysis.
For test [7], the system named is Streptococcus pneumoniae. The test can be described thus: Inhibition of Streptococcus pneumoniae PBP1b using PATP thioester as substrate assessed as residual activity at 100 uM incubated for 60 mins prior to substrate addition by DNTB-based spectrophotometry in the presence of triton X 100. The procedure, abridged:
(§3)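 Assay B: S. pneumoniae PBP1b (0.2 µM) pre-incubated with inhibitor 60 min at 25 °C in 10 mM sodium phosphate pH 7.0, 100 mM D-alanine, 0.01 mg/mL BSA, 0.01% Triton X-100. Residual activity from initial rates of PATP thioester (5 mM) hydrolysis with DTNB (1.0 mM); IC50 by non-linear regression of residual activity across concentrations.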

Test [8] is described as follows: Inhibition of Streptococcus pneumoniae PBP1b using PATP thioester as substrate incubated for 60 mins prior to substrate addition by DNTB-based spectrophotometry in the presence of triton X 100. An outline of the steps:
as §3

Test [9] deals with T4, Penicillin-binding protein 2X (Streptococcus pneumoniae R6). In words: Inhibition of penicillin-sensitive Streptococcus pneumoniae R6 PBP2x using S2d as substrate assessed as residual activity at 1 mM incubated for 60 mins prior to substrate addition by DTNB-based spectrophotometry. The procedure, abridged: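 S. pneumoniae PBP2x-R6, 0.09 µM, pre-incubated with inhibitor in 10 mM sodium phosphate pH 7.0 with 0.01 mg/mL BSA, 60 min, 25 °C; 1% DMF final. S2d (1 mM) plus DTNB (1 mM) then added; residual activity taken from initial hydrolysis rate at 412 nm, corrected for spontaneous hydrolysis; triplicates, six no-inhibitor controls per plate.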

Test [10] addresses D-alanyl-D-alanine carboxypeptidase (Actinomadura sp. R39) (UniProt P39045). The test can be described thus: Inhibition of Actinomadura sp. R39 PBP using S2d as substrate assessed as residual activity at 1 mM incubated for 60 mins prior to substrate addition by DTNB-based spectrophotometry. An outline of the steps:
as §2

Test [11] concerns Streptococcus pneumoniae. The test can be described thus: Inhibition of Streptococcus pneumoniae PBP1b using PATP thioester as substrate assessed as residual activity at 1 mM incubated for 60 mins prior to substrate addition by DNTB-based spectrophotometry in the presence of triton X 100. An outline of the steps:
as §3

For test [12], the target named is T3, Penicillin-binding protein 2x (Streptococcus pneumoniae serotype 4 (strain ATCC BAA-334 / TIGR4)). In words: Inhibition of penicillin-resistant Streptococcus pneumoniae 5204 PBP2x using S2d as substrate assessed as residual activity at 1 mM incubated for 4 hrs prior to substrate addition by DNTB-based spectrophotometry.
For test [13], the system named is Streptococcus pneumoniae. The test can be described thus: Inhibition of Streptococcus pneumoniae PBP1b assessed as residual activity at 100 uM incubated for 60 mins prior to fluoresceyl-ampicillin labelling measured after 20 mins by SDS-PAGE analysis in the presence of triton X 100. An outline of the steps: (§4)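 Assay A: purified S. pneumoniae PBP1b (0.7 µM) pre-incubated with inhibitor in 10 mM sodium phosphate pH 7.0, 60 min, 25 °C, 0.01% Triton X-100. Remaining active enzyme labelled with fluoresceyl-ampicillin (10 µM), 20 min; reaction stopped, run on SDS-PAGE, fluorescence of the band quantified as residual activity.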

The test system of test [14] is Streptococcus pneumoniae. In words: Inhibition of Streptococcus pneumoniae PBP1b assessed as residual activity at 1mM incubated for 60 mins prior to fluoresceyl-ampicillin labelling measured after 20 mins by SDS-PAGE analysis in the presence of triton X 100. An outline of the steps: as §4
The nature of test [15]: Inhibition of Streptococcus pneumoniae PBP1b incubated for 60 mins prior to fluoresceyl-ampicillin labelling measured after 20 mins by SDS-PAGE analysis in the presence of triton X 100. The procedure, abridged:
as §4

For test [16], the system named is Streptococcus pneumoniae. The test can be described thus: Inhibition of Streptococcus pneumoniae PBP1b using PATP thioester as substrate assessed as residual activity at 1 mM incubated for 60 mins prior to substrate addition by DNTB-based spectrophotometry. An outline of the steps: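 PBP1b (0.2 µM) pre-incubated with inhibitor for 60 min at 25 °C in 10 mM sodium phosphate pH 7.0, 100 mM D-alanine, 0.01 mg/mL BSA. PATP thioester (5 mM) and DTNB (1.0 mM) then added. Residual activity derived from initial hydrolysis rates against no-inhibitor controls.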

T1 sequence (P39045 whole entry): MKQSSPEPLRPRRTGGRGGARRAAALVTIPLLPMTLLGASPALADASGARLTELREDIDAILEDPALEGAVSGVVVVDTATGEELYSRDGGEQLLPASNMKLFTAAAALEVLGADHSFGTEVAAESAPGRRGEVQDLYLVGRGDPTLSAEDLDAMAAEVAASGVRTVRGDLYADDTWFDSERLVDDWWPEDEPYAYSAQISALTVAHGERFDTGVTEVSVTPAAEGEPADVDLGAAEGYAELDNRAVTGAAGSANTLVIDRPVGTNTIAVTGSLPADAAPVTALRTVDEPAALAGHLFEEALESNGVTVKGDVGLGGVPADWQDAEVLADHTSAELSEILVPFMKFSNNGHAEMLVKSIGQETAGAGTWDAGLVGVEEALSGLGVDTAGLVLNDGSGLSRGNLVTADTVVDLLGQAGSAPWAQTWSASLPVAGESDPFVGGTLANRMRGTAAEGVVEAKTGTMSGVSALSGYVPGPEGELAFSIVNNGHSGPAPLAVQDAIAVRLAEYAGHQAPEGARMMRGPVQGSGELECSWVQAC
Sequence of D-alanyl-D-alanine carboxypeptidase (Actinomadura sp. R39) (P39045 whole entry): as above

Take `O=C(NCB(O)O)c1ccccc1[N+](=O)[O-]`: the values for the concentration for half-maximal inhibition (IC50) in test [1] and in test [3] were 0.6 µM and 138 µM, respectively. The Activity is 0% in test [2]; 88% with Enterococcus faecium; 108% in [4]; 21% in test [6]; 92% with Staphylococcus aureus; 24% in the test on Streptococcus pneumoniae [7]. In addition, the Ki in test [5] turned out to be 0.36 µM.
On to `O=C(NCB(O)O)c1c(F)cccc1F`, for which the results for the IC50 in test [1], in [3] and in test [8] were 35 µM, 906 µM and 7 µM, respectively. The Activity in the test on Enterococcus faecium was found to be 88%; in test [4] it was 86%; in test [9] it was 40%; in test [10] it was 6%; with Staphylococcus aureus, 91%; with Streptococcus pneumoniae [7] it was 7%.
`O=C(Cc1ccccc1)NCB(O)O`: 320 µM corresponded to half-maximal inhibition in [1] (IC50). For the same compound, the Activity turned out to be 56% with Streptococcus pneumoniae [11]; 83% in the test on Enterococcus faecium; 97% in test [4]; 57% in test [9]; 29% in [10]; 90% with Staphylococcus aureus. This compound also gave a Ki in test [5] of 125 µM.
For `COc1ccccc1C(=O)NCB(O)O`, the Activity in the test on Streptococcus pneumoniae [11] stood at 1%; in test [9], 86%; in [10], 43%; in test [12] it was 99%; in the test with Streptococcus pneumoniae [7], 67%.
In the case of `CC(=O)NCB(O)O`, the Activity in the test on Streptococcus pneumoniae [11] amounted to 87%; in test [9] it was 100%; in test [10], 74%; in [12] it was 97%.
For `Cc1ccccc1C(=O)NCB(O)O`, the Activity in the test with Streptococcus pneumoniae [13] is 27%; in the test on Enterococcus faecium it was 85%; in test [9], 70%; in test [10] it was 45%; in test [12], 105%; in the test with Staphylococcus aureus, 88%. In addition, in test [8], the IC50 came out at 18 µM.
Turning to `O=C(CCc1ccccc1)NCB(O)O`, the Activity turned out to be 95% in the test with Streptococcus pneumoniae [13]; 79% in the test on Enterococcus faecium; 71% in test [9]; 51% in test [10]; 99% in test [12]; 0% in the test on Streptococcus pneumoniae [14]. In the test on Staphylococcus aureus, the Activity came to 83%.
Take `COc1cccc(C(=O)NCB(O)O)c1`: in [15], the IC50 was found to be 79 µM. Also, the Activity in the test with Enterococcus faecium was found to be 89%; in test [9], 55%; in [10], 50%; in test [12], 101%; in the test on Streptococcus pneumoniae [14], 23%; in the test with Staphylococcus aureus, 91%.
As for `COc1cccc(OC)c1C(=O)NCB(O)O`, the IC50 was 1.3 µM in test [1], 278 µM in test [3] and more than 1000 µM in test [8]. In addition, the Activity was determined as 26% in test [9], 0% in test [10], 67% with Streptococcus pneumoniae [16] and 100% in test [12]. The affinity in test [5] corresponds to a Ki of 1.5 µM.

The IC50 is the concentration that inhibits the measured activity by half. By Ki is commonly meant a measure of affinity in units of concentration, obtained from inhibition or displacement. The low end stands for higher affinity, the high end for lower affinity.
